Assay results reported in ChEMBL document CHEMBL4354866, “TREK Channel Family Activator with a Well-Defined Structure-Activation Relationship for Pain and Neurogenic Inflammation” (J Med Chem, 2020).
The source made the active and inactive calls. No cut-off for these calls is given here.

What was measured:
[1] = system: Potassium channel subfamily K member 2 (Homo sapiens), O95069 [Y285A]; assay: Activation of recombinant human TREK1 Y285A mutant expressed in HEK293T cells assessed as increase in K+ current amplitude by whole cell voltage clamp electrophysiological analysis; format: cell-based
Procedure, shortened: (§1)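 Transiently transfected HEK-293T cells, whole-cell voltage clamp. Held at -60 mV, 500-ms ramp -120 to +60 mV. Pipette (mM) 140 KCl, 5 EGTA, 10 HEPES, pH 7.4; external 145 NaCl, 4 KCl, pH 7.3. Compound diluted from 10 mM DMSO stock and applied extracellularly. Current increase over control fitted to concentration–response curves for EC50.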

[2] = molecular target: T1, Potassium channel subfamily K member 4 (Homo sapiens, UniProt Q9NYG8); assay: Activation of recombinant human TRAAK expressed in HEK293T cells assessed as increase in K+ current amplitude by whole cell voltage clamp electrophysiological analysis; format: cell-based; procedure, shortened: as §1
T1 sequence (Q9NYG8 whole entry): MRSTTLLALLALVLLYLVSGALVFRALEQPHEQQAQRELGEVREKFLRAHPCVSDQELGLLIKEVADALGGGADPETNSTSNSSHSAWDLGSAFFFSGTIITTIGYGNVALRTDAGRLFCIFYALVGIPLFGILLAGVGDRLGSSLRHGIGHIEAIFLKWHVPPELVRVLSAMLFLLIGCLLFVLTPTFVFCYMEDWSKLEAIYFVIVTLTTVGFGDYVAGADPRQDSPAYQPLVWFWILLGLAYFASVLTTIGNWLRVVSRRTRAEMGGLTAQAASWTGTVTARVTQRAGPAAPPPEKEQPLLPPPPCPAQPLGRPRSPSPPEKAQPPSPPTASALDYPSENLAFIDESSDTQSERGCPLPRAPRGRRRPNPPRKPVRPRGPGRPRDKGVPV

Mus musculus [3] = assay: Analgesic activity in cerulein-induced mouse model of acute pancreatitis assessed as reduction in pancreatic inflammatory infiltration at 10 mg/kg, ip administered at 2 hrs interval for 10 hrs starting from post-first cerulein challenge and measured 12 hrs post-first cerulein challenge by H and E staining based histopathological analysis; format: functional, organism-based
Procedure, shortened: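 Cerulein pancreatitis: 7 hourly i.p. injections of 50 µg/kg; 10 mg/kg compound i.p. at 2, 4, 6, 8 and 10 h. Mice killed at 12 h and pancreas harvested for MPO activity and H&E histology. Ten random fields per slide scored blind by two observers for edema, inflammatory infiltration and acinar necrosis; n = 6.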

[4] = Drug uptake in BALB/c mouse plasma at 5 mg/kg, ip administered as single dose by LC-MS/MS analysis; format: ADME, organism-based; details: in vivo
Procedure, shortened: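 BALB/c mice (n = 6) given a single 5 mg/kg i.p. dose as a 0.5 mg/ml solution in 5% DMSO/5% Tween 80/90% saline. Plasma sampled at 0.083–8 h. Concentrations measured by LC-MS/MS against spiked standard curves; AUC, Tmax, Cmax and T1/2 calculated by non-compartmental analysis of mean concentrations.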

[5] = molecular target: Potassium channel subfamily K member 2 (Homo sapiens, UniProt O95069, T156A); assay: Activation of recombinant human TREK1 T156A mutant expressed in HEK293T cells assessed as increase in K+ current amplitude by whole cell voltage clamp electrophysiological analysis; format: cell-based; procedure, shortened: as §1
[6] = molecular target: T2, Potassium channel subfamily K member 18 (Homo sapiens) (UniProt Q7Z418); assay: Activation of recombinant human TRESK expressed in HEK293T cells assessed as increase in K+ current amplitude at 10 uM by whole cell voltage clamp electrophysiological analysis; format: cell-based
T2 sequence (whole entry): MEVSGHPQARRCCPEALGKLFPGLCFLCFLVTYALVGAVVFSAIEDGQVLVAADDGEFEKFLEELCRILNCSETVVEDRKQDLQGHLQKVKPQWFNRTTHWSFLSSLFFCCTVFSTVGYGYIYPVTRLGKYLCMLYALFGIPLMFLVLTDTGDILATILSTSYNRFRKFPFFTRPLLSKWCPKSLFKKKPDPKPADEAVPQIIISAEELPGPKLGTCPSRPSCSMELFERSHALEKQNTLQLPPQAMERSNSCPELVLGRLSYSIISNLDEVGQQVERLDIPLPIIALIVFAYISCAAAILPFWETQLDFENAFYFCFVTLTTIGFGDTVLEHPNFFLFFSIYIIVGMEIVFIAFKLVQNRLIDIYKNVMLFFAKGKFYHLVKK
Procedure, shortened: (§2)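 HEK-293T cells transiently transfected with the human K2P channel. Whole-cell clamp at -60 mV, 500-ms ramp -120 to +60 mV. Pipette 140 KCl (pH 7.4), external 145 NaCl/4 KCl (pH 7.3). Compound 10 μM, diluted from 10 mM DMSO stock into external solution.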

Mus musculus [7] = assay: Analgesic activity in mouse model of spared nerve injury assessed as reduction in number of hind paw lifting at 5 mg/kg, ip incubated for 30 mins measured within 5 mins by spontaneous pain test; format: functional, organism-based
Procedure, shortened: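 SNI mice, day 7, acclimated 3 days on a wire-mesh floor. Compound 5 mg/kg i.p. Starting 30 min after injection, mice were videotaped for 5 min and left hindpaw flinches counted blind; n = 7.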

[8] = molecular target: Potassium channel subfamily K member 2 (Homo sapiens, UniProt O95069, I293A); assay: Activation of recombinant human TREK1 I293A mutant expressed in HEK293T cells assessed as increase in K+ current amplitude by whole cell voltage clamp electrophysiological analysis; format: cell-based; procedure, shortened: as §1
[9] = molecular target: T3, Potassium channel subfamily K member 2 (Homo sapiens) (UniProt O95069); assay: Activation of recombinant human TREK1 expressed in HEK293T cells assessed as increase in K+ current amplitude by whole cell voltage clamp electrophysiological analysis; format: cell-based; procedure, shortened: as §1
T3 sequence (whole entry): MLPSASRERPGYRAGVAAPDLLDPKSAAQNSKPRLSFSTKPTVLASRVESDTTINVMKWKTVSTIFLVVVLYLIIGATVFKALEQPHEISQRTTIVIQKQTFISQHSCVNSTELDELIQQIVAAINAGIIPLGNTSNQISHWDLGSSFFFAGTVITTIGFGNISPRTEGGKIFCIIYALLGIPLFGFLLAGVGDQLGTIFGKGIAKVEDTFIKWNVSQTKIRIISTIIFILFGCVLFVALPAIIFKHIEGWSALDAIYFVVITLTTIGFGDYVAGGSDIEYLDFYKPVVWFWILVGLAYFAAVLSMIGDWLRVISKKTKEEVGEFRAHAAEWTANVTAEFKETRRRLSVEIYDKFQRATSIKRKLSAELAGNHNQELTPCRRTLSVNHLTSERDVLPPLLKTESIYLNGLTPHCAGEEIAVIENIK

[10] = molecular target: Potassium channel subfamily K member 3 (Homo sapiens) (UniProt O14649); assay: Activation of recombinant human TASK1 expressed in HEK293T cells assessed as increase in K+ current amplitude at 10 uM by whole cell voltage clamp electrophysiological analysis; format: cell-based; procedure, shortened: as §2
[11] = molecular target: T3, Potassium channel subfamily K member 2 (Homo sapiens); assay: Activation of recombinant human TREK1 expressed in HEK293T cells assessed as increase in probability of open channel by outside-out patch electrophysiological analysis; format: cell-based
Procedure, shortened: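 Outside-out patches from HEK-293T cells transfected with human TREK-1 (pEGFP-N1). Pipettes 7–15 MΩ. Open probability measured at -60 and +60 mV. Conductance taken as first open-state current amplitude divided by voltage at ±60 mV.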

Potassium channel subfamily K member 2 (Homo sapiens, UniProt O95069, I293A), sequence (O95069 whole entry I293A): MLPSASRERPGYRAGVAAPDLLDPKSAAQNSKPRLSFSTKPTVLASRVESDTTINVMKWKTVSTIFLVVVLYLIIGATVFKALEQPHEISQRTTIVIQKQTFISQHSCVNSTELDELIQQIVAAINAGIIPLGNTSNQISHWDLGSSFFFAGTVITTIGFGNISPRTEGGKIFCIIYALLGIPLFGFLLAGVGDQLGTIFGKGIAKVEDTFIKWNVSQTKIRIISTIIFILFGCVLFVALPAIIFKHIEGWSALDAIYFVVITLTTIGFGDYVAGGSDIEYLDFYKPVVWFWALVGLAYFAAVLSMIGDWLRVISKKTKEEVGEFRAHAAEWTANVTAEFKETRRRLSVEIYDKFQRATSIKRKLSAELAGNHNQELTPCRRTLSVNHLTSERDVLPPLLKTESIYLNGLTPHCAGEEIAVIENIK
Potassium channel subfamily K member 2 (Homo sapiens, UniProt O95069, T156A), sequence (O95069 whole entry T156A): as the sequence (O95069 whole entry I293A) above, with T156A, A293I counted along it
Potassium channel subfamily K member 3 (Homo sapiens), sequence (O14649 whole entry, looked up): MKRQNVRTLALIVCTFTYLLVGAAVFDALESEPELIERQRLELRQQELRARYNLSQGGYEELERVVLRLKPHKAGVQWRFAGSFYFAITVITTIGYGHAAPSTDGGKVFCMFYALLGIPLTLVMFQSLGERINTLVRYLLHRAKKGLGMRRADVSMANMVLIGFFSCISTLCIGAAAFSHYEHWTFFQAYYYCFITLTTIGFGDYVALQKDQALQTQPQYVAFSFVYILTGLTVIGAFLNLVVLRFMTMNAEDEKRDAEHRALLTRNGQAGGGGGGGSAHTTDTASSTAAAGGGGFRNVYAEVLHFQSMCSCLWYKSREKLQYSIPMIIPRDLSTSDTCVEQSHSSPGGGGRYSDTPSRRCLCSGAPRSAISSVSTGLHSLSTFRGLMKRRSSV

Activity [1]: inactive | EC50 [2]: 15.3 µM | Drug uptake [4]: Active | EC50 [5]: 7.57 µM | Activity [6]: Active | EC50 [8]: 7.98 µM | Activity [9]: Dose-dependent effect | Activity [10]: Active | Activity [11]: Active
Structure (SMILES): Cc1ccc2nc(-c3ccc(NC(=O)[C@@H]4CC[C@H](C(=O)O)C4)cc3)sc2c1
Activity (Mus musculus [3]): Active | Activity (Mus musculus [7]): Active
